Measured values reported in ChEMBL document CHEMBL1155940, “Synthesis and preliminary pharmacological evaluation of novel derivatives of L-beta-threo-benzylaspartate as inhibitors of the neuronal glutamate transporter EAAT3” (Bioorg Med Chem, 2008).

species on record: Homo sapiens; test: Selectivity for human EAAT3 over human EAAT1 expressed in mouse C17.2 cells; assay type: cell-based

With N[C@H](C(=O)O)[C@H](Cc1ccccc1)C(=O)O as the compound, how does the fold change (FC) read?
Its fold change (FC) is 10.

species on record: Homo sapiens; test: Selectivity for human EAAT3 over human EAAT2 expressed in mouse C17.2 cells; assay type: cell-based

How did the fold change (FC) turn out when N[C@H](C(=O)O)[C@H](Cc1ccccc1)C(=O)O was run?
The fold change (FC) was 10.

target: T1, Excitatory amino acid transporter 3 (Homo sapiens) (UniProt P43005); test: Residual [3H]D-aspartate uptake at human EAAT3 expressed in mouse C17.2 cells at 100 uM relative to control
T1 sequence (whole entry): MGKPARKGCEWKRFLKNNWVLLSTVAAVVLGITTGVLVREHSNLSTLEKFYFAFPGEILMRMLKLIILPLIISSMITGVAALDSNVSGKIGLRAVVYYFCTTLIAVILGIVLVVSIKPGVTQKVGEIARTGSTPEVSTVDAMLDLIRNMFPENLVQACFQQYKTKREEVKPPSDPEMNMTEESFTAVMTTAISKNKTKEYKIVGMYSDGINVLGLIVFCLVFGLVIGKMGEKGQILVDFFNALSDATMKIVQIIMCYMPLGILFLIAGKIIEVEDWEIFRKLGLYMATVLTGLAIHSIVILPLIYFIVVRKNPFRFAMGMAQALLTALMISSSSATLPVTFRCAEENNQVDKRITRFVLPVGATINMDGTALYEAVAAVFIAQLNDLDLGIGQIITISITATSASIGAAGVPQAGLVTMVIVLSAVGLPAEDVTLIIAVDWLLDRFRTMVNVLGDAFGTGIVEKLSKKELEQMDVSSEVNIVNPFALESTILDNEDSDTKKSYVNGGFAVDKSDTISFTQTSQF

With N[C@H](C(=O)O)C(Cc1cccc(F)c1)C(=O)O (stereo not given in full) as the compound, how does the residual activity read?
The residual activity was 0%.

For Cc1cc(C)cc(CC(C(=O)O)[C@H](N)C(=O)O)c1 (mixture of isomers), which residual activity is on record?
Its residual activity is 36%.

N[C@H](C(=O)O)C(Cc1ccccc1)C(=O)O (stereo not given in full) was tested. Which residual activity did it give?
Its residual activity is 4%.

With N[C@H](C(=O)O)C(Cc1cccc(Br)c1)C(=O)O (mixture of isomers) as the compound, how does the residual activity read?
Its residual activity is 8%.

How did the residual activity turn out when N[C@H](C(=O)O)C(Cc1ccc2ccccc2c1)C(=O)O (stereo not given in full) was run?
The residual activity was 68%.

How did the residual activity turn out when N[C@H](C(=O)O)[C@H](Cc1ccccc1)C(=O)O was run?
Its residual activity is 1%.

Which residual activity does the source give for N[C@H](C(=O)O)C(Cc1c(Cl)cccc1Cl)C(=O)O (stereo not given in full) here?
Its residual activity is 86%.

With Cc1cccc(CC(C(=O)O)[C@H](N)C(=O)O)c1 (mixture of isomers) as the compound, how does the residual activity read?
Its residual activity is 33%.

How did the residual activity turn out when N[C@H](C(=O)O)C(Cc1ccc([N+](=O)[O-])cc1)C(=O)O (stereo not given in full) was run?
The residual activity was 65%.

For N[C@H](C(=O)O)C(Cc1ccc(F)cc1)C(=O)O (mixture of isomers), which residual activity is on record?
The residual activity was 7%.

How did the residual activity turn out when N[C@H](C(=O)O)C(Cc1cccc([N+](=O)[O-])c1)C(=O)O (mixture of isomers) was run?
The residual activity was 29%.

target: T2, Excitatory amino acid transporter 3 (Homo sapiens, UniProt P43005); test: Displacement of [3H]D-aspartate from human EAAT3 expressed in mouse C17.2 cells; assay type: cell-based
T2 sequence (P43005 whole entry): T1 sequence (whole entry)
In short: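 C17.2 neuroprogenitor cells (passages 10–20) seeded at 5 × 10^4/well, transiently transfected with human EAAT3 plasmid 24 h after plating, assayed 24 h later. Cells preincubated 5 min at 37°C in HEPES-buffered saline, pH 7.4, then given 1 µM 3H-D-aspartate with varying inhibitor concentrations. Rinsed with ice-cold buffer after uptake and read by scintillation counting. Corrected for 4°C background. IC50 from a one-site fit, ±SEM.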

Which IC50 does the source give for N[C@H](C(=O)O)[C@@H](Cc1cccc(F)c1)C(=O)O here?
Its IC50 is 21.1 µM.

For N[C@H](C(=O)O)[C@H](Cc1cccc(F)c1)C(=O)O, which IC50 is on record?
The IC50 was 2.46 µM.
